Source: ChEMBL document CHEMBL1139354, “New derivatives of farnesylthiosalicylic acid (salirasib) for cancer treatment: farnesylthiosalicylamide inhibits tumor growth in nude mice models” (J Med Chem, 2009)
Activity calls are given as the source filed them. No cut-off for these calls is given here.

What was measured:
[1] = Cytotoxicity against human U87 cells after 5 to 7 days; assay type: functional, cell-based, U-87MG ATCC; details: U-87 MG
Summary of the method: (§1)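 U87 or Panc-1 cells were seeded at 5000 per well in DMEM/10% FCS and grown 24 h. Cells were then exposed to 6.25-100 µM in medium with 0.1% DMSO, or to vehicle. After 5-7 days cells were counted directly and IC50 was read from growth curves (2 independent experiments, n = 8, mean ± SD).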

[2] = test system: PANC-1; experiment: Cytotoxicity against human PANC1 cells after 5 to 7 days; assay type: functional, cell-based; summary of the method: as §1
[3] = AUC (0 to infinity) in Sprague-Dawley rat at 40 mg/kg, po; assay type: ADME, organism-based; parameters: time infinity, dose 40 mg/kg, route oral; details: plasma
[4] = Cmax in Sprague-Dawley rat at 40 mg/kg, po; assay type: ADME, organism-based; parameters: dose 40 mg/kg, route oral; details: in vivo
[5] = Elimination half life in Sprague-Dawley rat at 40 mg/kg, po; assay type: ADME, organism-based; parameters: dose 40 mg/kg, route oral; details: in vivo
[6] = AUC (0 to infinity) in Sprague-Dawley rat at 100 mg/kg, po; assay type: ADME, organism-based; parameters: time infinity, dose 100 mg/kg, route oral; details: plasma
Summary of the method: (§2)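 Male Sprague-Dawley rats (275-285 g) given a single oral dose of 100 mg/kg in corn oil. Arterial blood was taken under anesthesia at 10-330 min (4 animals per time point). Plasma was protein-precipitated with acetonitrile, propranolol served as internal standard, and samples were run on isocratic C18 LC-MS/MS (calibration 1-2500 ng/mL). Parameters came from a noncompartmental fit of the mean concentration-time data.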

[7] = Elimination half life in Sprague-Dawley rat at 100 mg/kg, po; assay type: ADME, organism-based; parameters: dose 100 mg/kg, route oral; details: in vivo; summary of the method: as §2
[8] = test system: PANC-1; experiment: Antitumor activity against human PANC1 cells xenografted CD1-Nu mouse at 100 mg/kg, po daily assessed as decrease in tumor weight after 18 days
[9] = Effect on Ras signaling in human U87 cells assessed as inhibition of NRas-GTP level at 50 uM after 24 hrs by immunoblot method; assay type: functional, cell-based; details: U-87MG ATCC
Summary of the method: (§3)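 Cells were seeded at 1.5 × 10⁶ per 10-cm dish, grown 24 h, then exposed to 50 µM or 0.1% DMSO for 24 h. Lysates in Tris pH 7.6/MgCl2/NaCl/NP40/DTT buffer went through a GST-Raf-RBD pull-down, followed by immunoblots with pan-Ras or isoform-specific antibodies. Bands were detected by ECL and quantified by densitometry. Inhibition was calculated as control active-Ras % minus treated active-Ras % (mean ± SD).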

[10] = Effect on Ras signaling in human U87 cells assessed as decrease in phospho-ERK level at 50 uM after 24 hrs by immunoblot method; assay type: functional, cell-based; details: U-87MG ATCC
Summary of the method: (§4)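 Cells were seeded at 1.5 × 10⁶ per 10-cm dish, grown overnight in 10% FCS, then treated with 50 µM or 0.1% DMSO for 24 h. Lysates in Tris pH 7.6/MgCl2/NaCl/NP40/DTT buffer were immunoblotted for phospho-ERK1/2 and phospho-Akt, with β-tubulin as loading reference. Detection was by ECL.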

[11] = test system: PANC-1; experiment: Effect on Ras signaling in human PANC1 cells assessed as inhibition of total Ras-GTP level at 50 uM after 24 hrs by immunoblot method; assay type: functional; details: PANC-1, 24 h; summary of the method: as §3
[12] = test system: PANC-1; experiment: Effect on Ras signaling in human PANC1 cells assessed as decrease in phospho-ERK level at 50 uM after 24 hrs by immunoblot method; assay type: functional, cell-based; summary of the method: as §4
[13] = Effect on Ras signaling in human U87 cells assessed as inhibition of KRas-GTP level at 50 uM after 24 hrs by immunoblot method; assay type: functional, cell-based; details: U-87MG ATCC; summary of the method: as §3
[14] = test system: PANC-1; experiment: Effect on Ras signaling in human PANC1 cells assessed as decrease in phospho-AKT level at 50 uM after 24 hrs by immunoblot method; assay type: functional, cell-based; summary of the method: as §4
[15] = Antitumor activity against human U87 cells xenografted CD1-Nu mouse at 100 mg/kg, po twice daily assessed as inhibition of tumor growth after 4 days; assay type: functional, U-87MG ATCC; details: U-87 MG, 96 h
Summary of the method: (§5)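 Nude mice under ketamine/xylazine received 5 × 10⁵ U87 cells into the striatum (1 µL/min for 5 min). Gd-DTPA contrast MRI on day 4 confirmed tumors and mice were grouped by size. From day 5 they received 100 mg/kg orally twice a day in corn oil, or vehicle. Tumor volumes were read from T1-weighted follow-up MRI. Normalized growth was taken as (follow-up volume − initial volume)/initial volume (n = 7, Mann-Whitney).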

[16] = Cmax in Sprague-Dawley rat at 100 mg/kg, po; assay type: ADME, organism-based; parameters: dose 100 mg/kg, route oral; details: in vivo; summary of the method: as §2
[17] = Effect on Ras signaling in human U87 cells assessed as inhibition of total Ras-GTP level at 50 uM after 24 hrs by immunoblot method; assay type: functional, cell-based; details: U-87MG ATCC; summary of the method: as §3
[18] = test system: U-87MG ATCC; experiment: Antitumor activity against human U87 cells xenografted CD1-Nu mouse at 100 mg/kg, po twice daily assessed as increase tumor volume after 9 days; assay type: functional, organism-based; parameters: dose 100 mg/kg; summary of the method: as §5
[19] = test system: PANC-1; experiment: Effect on Ras signaling in human PANC1 cells assessed as inhibition of NRas-GTP level at 50 uM after 24 hrs by immunoblot method; assay type: functional; details: PANC-1, 24 h; summary of the method: as §3
[20] = Effect on Ras signaling in human U87 cells assessed as decrease in phospho-AKT level at 50 uM after 24 hrs by immunoblot method; assay type: functional, cell-based; details: U-87MG ATCC; summary of the method: as §4
[21] = test system: PANC-1; experiment: Effect on Ras signaling in human PANC1 cells assessed as inhibition of KRas-GTP level at 50 uM after 24 hrs by immunoblot method; assay type: functional; details: PANC-1, 24 h; summary of the method: as §3
[22] = Antitumor activity against human U87 cells xenografted CD1-Nu mouse at 100 mg/kg, po twice daily assessed as inhibition of tumor growth after 9 days; assay type: functional, U-87MG ATCC; details: U-87 MG, 216 h; summary of the method: as §5
[23] = Effect on Ras signaling in human U87 cells assessed as inhibition of HRas-GTP level at 50 uM after 24 hrs by immunoblot method; assay type: functional, cell-based; details: U-87MG ATCC; summary of the method: as §3

Row | Structure (SMILES) | IC50 [1] [µM] | IC50 [2] [µM] | inhibition [9] [%] | inhibition at 50 µM [11] [%] | inhibition [13] [%] | inhibition [17] [%] | inhibition at 50 µM [19] [%] | inhibition at 50 µM [21] [%] | also measured
1 | CC(C)=CCC/C(C)=C/CC/C(C)=C/CSc1ccccc1C(=O)O [SALIRASIB] | 50 | 35 | – | – | – | – | – | – | AUC(0-inf) [3]: 6210 ng·h/mL; Cmax [4]: 2160 ng/mL; half-life [5]: 2.36 h
2 | CC(C)=CCC/C(C)=C/CC/C(C)=C/CSc1ccccc1C(N)=O | 10 | 20 | 37.3 | 37.4 | 50.8 | 33 | 8.6 | 56 | AUC(0-inf) [6]: 1810 ng·h/mL; half-life [7]: 5.23 h; Activity [8]: Active; Activity [10]: Active; Activity [12]: inactive; Activity [14]: inactive; inhibition in vivo at 100 mg/kg [15]: 80%; Cmax [16]: 371 ng/mL; Activity [18]: Active; Activity [20]: Active; inhibition in vivo at 100 mg/kg [22]: 50%
3 | CNC(=O)c1ccccc1SC/C=C(\C)CC/C=C(\C)CCC=C(C)C | 18 | 10 | 22.5 | 39.7 | 32.6 | 34.7 | 18.8 | 52 | –
4 | CC(C)=CCC/C(C)=C/CC/C(C)=C/CSc1ccccc1C(=O)N(C)C | 20 | 22 | 41 | 38.6 | 28 | 45.4 | 13.6 | 48 | inhibition [23]: 14%
5 | CC(C)=CCC/C(C)=C/CC/C(C)=C/CSc1ccccc1C(=O)OC(C)C | 52 | 70 | – | – | – | – | – | – | –
6 | COCOC(=O)c1ccccc1SC/C=C(\C)CC/C=C(\C)CCC=C(C)C | 10 | 12 | 5.1 | 2.6 | 4.8 | – | – | 19.9 | –
7 | COC(=O)c1ccccc1SC/C=C(\C)CC/C=C(\C)CCC=C(C)C | 10 | 30 | 18.7 | 5.3 | 23.8 | – | – | 11.9 | –
8 | CC(C)=CCC/C(C)=C/CC/C(C)=C/CSc1ccccc1C(=O)OCc1ccccc1 | 30 | 95 | – | – | – | – | – | – | –
